Series [1] addresses T1, Ectonucleoside triphosphate diphosphohydrolase 1 (Homo sapiens, UniProt P49961).
T1 sequence (P49961 whole entry): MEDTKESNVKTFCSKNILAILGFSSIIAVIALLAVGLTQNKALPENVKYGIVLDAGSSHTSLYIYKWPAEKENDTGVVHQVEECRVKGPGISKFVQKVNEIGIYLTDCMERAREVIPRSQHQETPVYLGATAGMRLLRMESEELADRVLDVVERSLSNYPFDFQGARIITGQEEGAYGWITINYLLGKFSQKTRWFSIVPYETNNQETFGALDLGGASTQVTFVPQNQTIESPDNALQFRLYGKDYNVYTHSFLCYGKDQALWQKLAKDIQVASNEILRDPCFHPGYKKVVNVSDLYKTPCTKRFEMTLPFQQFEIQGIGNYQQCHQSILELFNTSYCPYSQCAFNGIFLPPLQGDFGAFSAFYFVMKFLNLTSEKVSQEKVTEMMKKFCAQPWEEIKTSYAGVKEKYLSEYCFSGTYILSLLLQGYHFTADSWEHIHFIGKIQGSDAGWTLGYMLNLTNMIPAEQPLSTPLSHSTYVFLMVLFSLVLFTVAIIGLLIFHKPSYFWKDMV
Briefly: Inhibition of human CD39 expressed in CHO cells incubated for 4 hrs before addition of ATP and further incubated for 60 mins by colorimetric assay.

Series [2] has as its target 5'-nucleotidase (Homo sapiens, UniProt P21589). Briefly: Inhibition of human CD73 expressed in CHO cells incubated for 60 mins before addition of AMP and further incubated for 60 mins by colorimetric assay. In kind it is cell-based. An outline of the steps: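 Thawed stable CD73-CHO cells in HEPES pH 7.4 saline buffer with 0.1% glucose, 1500 cells/well. Preincubated 60 min at 37 °C with 16-point 1:3 compound dilutions (final 100–0 or 0.1–0 μM; 10 or 2% DMSO). 25 μM AMP then added, 60 min at 37 °C/5% CO2. Supernatant phosphate measured with PiColorLock Gold. Activity normalized to DMSO and no-cell wells. IC50 from a four-parameter fit.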

The nature of series [3]: Stability in dog hepatocytes. The class given is ADME, cell-based, Canis lupus familiaris, Hepatocyte.
The target in series [4] is T2, 5'-nucleotidase (Mus musculus, UniProt Q61503).
T2 sequence (Q61503 whole entry): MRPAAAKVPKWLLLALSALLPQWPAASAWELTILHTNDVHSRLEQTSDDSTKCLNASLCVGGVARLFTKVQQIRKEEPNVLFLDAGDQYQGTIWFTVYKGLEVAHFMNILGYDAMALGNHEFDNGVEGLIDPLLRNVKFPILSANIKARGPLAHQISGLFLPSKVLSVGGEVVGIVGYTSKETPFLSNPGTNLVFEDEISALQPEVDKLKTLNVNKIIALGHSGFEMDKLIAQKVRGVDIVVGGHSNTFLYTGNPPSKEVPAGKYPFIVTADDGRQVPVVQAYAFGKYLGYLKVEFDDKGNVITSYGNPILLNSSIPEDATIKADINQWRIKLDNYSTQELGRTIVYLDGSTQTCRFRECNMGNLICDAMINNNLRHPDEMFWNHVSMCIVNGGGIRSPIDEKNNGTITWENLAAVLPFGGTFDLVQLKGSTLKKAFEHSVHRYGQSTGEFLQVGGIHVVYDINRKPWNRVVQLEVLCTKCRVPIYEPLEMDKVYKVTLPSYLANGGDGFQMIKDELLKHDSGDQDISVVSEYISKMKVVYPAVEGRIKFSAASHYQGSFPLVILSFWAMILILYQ
Kind of series: Inhibition of soluble mouse CD73 incubated for 60 mins before addition of AMP and further incubated for 60 mins by colorimetric assay.

The target in series [5] is T2, 5'-nucleotidase. Kind of series: Inhibition of mouse CD73 expressed in CHO cells incubated for 60 mins before addition of AMP and further incubated for 60 mins by colorimetric assay. The class given is cell-based.

A value given as a limit tells only on which side of the number the result lay.

Sequence of 5'-nucleotidase (Homo sapiens, UniProt P21589) (P21589 whole entry): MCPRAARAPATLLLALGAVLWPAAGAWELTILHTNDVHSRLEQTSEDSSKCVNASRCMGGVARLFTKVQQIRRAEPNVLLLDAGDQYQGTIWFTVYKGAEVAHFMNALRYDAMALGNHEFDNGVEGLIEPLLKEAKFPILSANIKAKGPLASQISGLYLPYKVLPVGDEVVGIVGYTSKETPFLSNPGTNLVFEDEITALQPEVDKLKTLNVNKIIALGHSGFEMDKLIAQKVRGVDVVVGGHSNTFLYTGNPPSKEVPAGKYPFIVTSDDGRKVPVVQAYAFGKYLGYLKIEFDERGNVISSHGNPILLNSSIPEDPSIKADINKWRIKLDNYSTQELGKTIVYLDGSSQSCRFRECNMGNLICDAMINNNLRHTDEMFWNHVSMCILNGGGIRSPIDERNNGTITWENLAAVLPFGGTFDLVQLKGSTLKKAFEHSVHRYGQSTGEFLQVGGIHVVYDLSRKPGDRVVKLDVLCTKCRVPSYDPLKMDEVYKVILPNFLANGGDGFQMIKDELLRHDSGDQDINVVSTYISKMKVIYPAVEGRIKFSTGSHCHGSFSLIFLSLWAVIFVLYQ

For the compound `O=P(O)(O)COC[C@H]1O[C@@H](n2ncc3c(NC4CCCC4)nc(Cl)nc32)[C@H](O)[C@@H]1O`, the IC50 in series [1] is over 10000 nM; against 5'-nucleotidase [2], 2.6 nM; against 5'-nucleotidase [4] it was 3 nM; against 5'-nucleotidase [5], 13 nM. In series [3], the Stabilty result is “Stable”.

Source of the values: ChEMBL document CHEMBL4765491, “Discovery of Potent and Selective Methylenephosphonic Acid CD73 Inhibitors” (J Med Chem, 2021).
